A selection: hits, their analogues and other compounds. The true share with any hit is near 2.8%.
E-selectin induc = E-selectin induction in HUVECs, primary screen, imaging, HUVEC, immunofluorescence imaging, single point | actives 0.37% (n = 260,000) | AID 686992, 2013 | activation, % at 7.58 µM | normalized: neutral wells 0, TNF-alpha wells 100 | P16581;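 active = mean E-selectin-positive cell signal at least 10% of the positive control, reached in at least 60% of replicates, without over 20% cell loss; inconclusive = no rule given, readout overlaps actives, possibly toxicity-flagged; inactive = the rest, including those meeting only one limit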
Target sequence (P16581 whole entry, looked up): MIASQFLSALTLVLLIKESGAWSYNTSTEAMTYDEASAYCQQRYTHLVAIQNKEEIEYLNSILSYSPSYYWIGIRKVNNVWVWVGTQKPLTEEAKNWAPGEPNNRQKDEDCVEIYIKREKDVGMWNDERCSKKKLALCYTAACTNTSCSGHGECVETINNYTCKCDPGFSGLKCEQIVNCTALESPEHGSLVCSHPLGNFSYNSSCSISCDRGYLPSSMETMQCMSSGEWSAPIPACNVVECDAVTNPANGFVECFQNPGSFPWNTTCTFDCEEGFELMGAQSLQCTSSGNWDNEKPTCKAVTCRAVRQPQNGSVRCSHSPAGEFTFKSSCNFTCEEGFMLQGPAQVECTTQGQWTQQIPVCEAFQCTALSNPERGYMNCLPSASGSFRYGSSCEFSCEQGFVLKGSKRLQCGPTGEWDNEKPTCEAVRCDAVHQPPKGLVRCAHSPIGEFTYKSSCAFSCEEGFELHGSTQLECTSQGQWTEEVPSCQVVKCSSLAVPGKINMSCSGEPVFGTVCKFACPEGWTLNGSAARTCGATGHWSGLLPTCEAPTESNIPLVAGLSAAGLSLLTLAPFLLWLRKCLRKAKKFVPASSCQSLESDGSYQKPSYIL
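System: HUVEC, human umbilical vein endothelial cells; quantity: 3,000 cells/well; buffer or medium: EGM-2 medium, gelatin-coated wells; dosing: single-point compound dose; detection: immunofluorescence imaging; evaluation: % PE-positive cells; benchmarks: TNF-alpha, DMSO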
SIRT5 block = SIRT5 desuccinylase inhibitors, primary screen, biochemical, fluorescence imaging, single point, set 5; Purified SirT5, succinyl-peptide AMC, trypsin-coupled fluorescence; inhibition, % at 15 µM; actives 1.1% (n = 330,000); AID 652115, 2013; in the data active = inhibition above about 15%; inconclusive = no clear call, values can overlap the other calls
DENV2 CPE = inhibitors of DENV2 cytopathic effect, primary screen, cell-based, plate reader, single concentration | actives 1.7% (n = 350,000) | DENV2-infected cells, cytopathic effect rescue | CPE inhibition, % at 9.99 µM | AID 651640, 2012; in the data active = CPE inhibition above about 20%, passing the limit was not always enough; inconclusive = no clear call, values can overlap the other calls; tested in BHK-21 cells;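 also: 0% = median of neutral control wells and 100% = median of positive control wells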
An asterisk follows results filed as active; ? = inconclusive; nt = not tested or not shown.

SMILES	E-selectin induc	SIRT5 block	DENV2 CPE
CC(C)CC#Cc1ccc2c(c1)O[C@@H](CN(C)C(=O)c1cccc(F)c1)[C@@H](C)CN([C@@H](C)CO)S2(=O)=O	-0.6	4.6	10.2
Cc1cccc(S(=O)(=O)N2CCCCN3[C@@H](CO)[C@@H](c4ccc(-c5ccncc5)cc4)[C@@H]3C2)c1	0.6	4.3	5.3
O=C(CC1CC1)N1CC2(C1)[C@H](c1ccccc1)[C@@H](CO)N2C(=O)c1cccnc1	-0.1	-1.8	-5.2
Cc1cccc(NC(=O)Cn2c(=O)n(CC3CCCO3)c(=O)c3ccccc32)c1 (centres undefined)	nt	-1.1	0.1
C[C@H](NC(=O)C[C@@H]1C[C@@H]2c3cc(NS(C)(=O)=O)ccc3O[C@@H]2[C@H](CO)O1)c1ccccc1	-0.7	-5.3	2.2
COc1ccc(S(=O)(=O)Nc2ccc3c(c2)CC(=O)N([C@@H](C)CO)C[C@H](C)[C@@H](CN(C)C(=O)NC2CCCCC2)O3)cc1	79.2*	-0.2	-2.8
NC(=S)NNC(=O)C12CC3CC(CC(C3)C1)C2	54.9*	-2.2	-3.1
COCC(=O)N1CCCCN2[C@H](C1)[C@H](c1ccc(-c3ccc(C)cc3)cc1)[C@@H]2CO	0.6	-3.3	5.4
CCC(=O)N[C@H]1CC[C@H](CC(=O)NCC2CCCCC2)O[C@H]1CO	0.6	0.8	-2.1
CO[C@H]1CN(C)C(=O)c2cc(NC(=O)c3ccccc3F)ccc2OC[C@H](C)NC[C@H]1C	-0.2	-0.8	4.6
COc1cccc(C(=O)Oc2cc(C)[nH]c(=O)c2[N+](=O)[O-])c1OC	1.7	-0.3	100.6*
COc1ccc(C(=O)C2CCCN(S(=O)(=O)N(C)C)C2)c(C)c1 (centres undefined)	0.0	-1.5	-3.2
CCCN1C[C@@H](C)[C@@H](OC)CN(C)C(=O)c2cc(NC(=O)COC)ccc2OC[C@H]1C	-0.1	nt	nt
CCCC(=O)Nc1ccc2c(c1)C(=O)N(C)C[C@@H](OC)[C@H](C)CN(C(=O)Cc1ccccn1)[C@H](C)CO2	0.0	nt	nt
C[C@@H]1CN([C@H](C)CO)C(=O)c2cc(NS(=O)(=O)c3cn(C)cn3)ccc2O[C@H]1CN(C)C(=O)NC1CCCCC1	-0.1	-2.1	nt
COc1cccc(-c2ccc3c(c2)[C@@H]2[C@@H](CCN2S(=O)(=O)c2cccc(OC)c2)[C@@H](CO)N3)c1	-0.8	10.6	-14.9
COc1ccc2c3c(n(C)c2c1)[C@H](CO)N(S(C)(=O)=O)CC31CCN(Cc2nccs2)CC1	0.5	4.6	24.2*
CC[C@]12c3[nH]c4cc(CCC(=O)N(C)C)ccc4c3CCN1C(=O)[C@@H](CC(=O)NCc1ccco1)C[C@@H]2C(=O)N1CCN(C(=O)C2CC2)CC1	-0.1	-4.0	25.1*
O=C(CC1CC1)N1CC(=O)N2[C@@H](CO)[C@@H](c3ccc(C#Cc4cccc(F)c4)cc3)[C@@H]2C1	0.1	0.1	28.6*
Nc1cccc(Nc2ccccc2)c1	2.7	4.7	0.2
Cc1cccc(C(=O)N2CCC(=O)N([C@H](COCc3ccc(Cl)cc3)Cc3ccccc3)CC2)c1	-1.2	5.7	124.6*
COc1ccc(CNC(=O)C(c2ccncc2)N(C(=O)Cc2cccs2)c2cccc(C)c2)cc1 (centres undefined)	nt	-1.7	5.0
O=C(CCc1ccccc1)Nc1cccc([N+](=O)[O-])c1	nt	-5.3	13.2
Cc1noc(C)c1NC(=O)N(C)C[C@@H]1Oc2ccc(NC(=O)c3ccncc3)cc2C(=O)N([C@H](C)CO)C[C@@H]1C	421.0*	-0.3	-7.2
C[C@H]1CCCCO[C@H](CN(C)C(=O)c2ccccc2)[C@@H](C)CN([C@@H](C)CO)C(=O)c2cc(NC(=O)Nc3ccc4c(c3)OCO4)ccc2O1	-0.2	1.9	-7.7
C[C@H](CO)N1C[C@H](C)[C@@H](CN(C)Cc2ccc3c(c2)OCO3)Oc2ccc(NC(=O)C3CC3)cc2C1=O	0.6	4.2	-4.3
